Most compounds without a hit are left out; they make up all but 3.8% or so of the library.
Measles CPE – compounds protecting cells from measles virus cytopathic effect, primary screen, measles RdRp inhibitor project, single point, MLSMR library, absorbance; Measles virus-infected cells, CPE protection; protection (pct of control), % at 4 µM; hit rate 1.5% among 140,000; in the data active = protection mostly above about 24%, no sharp cut-off; inactive = mostly below about 26%
Yeast growth inh – growth inhibitors of yeast BB579 in restrictive medium, primary screen, yeast lifespan-shortening project, S. cerevisiae | inhibition, % at 10 µM | OD615, 48 h | hit rate 0.51% among 140,000;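 active = inhibition above a set limit, 3 SD over the mean compound inhibition, cut at about 44% in these data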
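controls = amphotericin B 10 µg/mL, positive | assay system = DeaD yeast strain BB579 | schedule = 48 h compound exposure at 30 °C after 4 h preincubation | detection = OD615 turbidity measurement | medium = restrictive CSMM-D medium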
Yeast life ext – compounds extending yeast replicative lifespan, primary screen, S. cerevisiae, OD615; S. cerevisiae growth with nicotinamide; deaD strain in restrictive glucose medium; inhibition of the nicotinamide effect, % at 10 µM; hit rate 0.68% among 130,000;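 active = inhibition above a set limit, placed 3 SD over the median of all compounds, cut at about 26% in these data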;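 also: 0% = nicotinamide-treated wells and 100% = cells grown without nicotinamide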
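Assay system: engineered S. cerevisiae DeaD replicative-lifespan strain, galactose-grown log-phase cells; Buffer or medium: CSMM-D glucose medium, restrictive; Probe or stimulus: nicotinamide 1.5 mM; Compound: single dose 10 µM compound, 0.25% DMSO; Schedule: 4 h preincubation then 48 h treatment at 30 °C; Technique: OD615 measurement.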
RAM inhibit – inhibitors of the yeast RAM network, primary screen, dse1pr::URA3 reporter, 5-FOA selection; S. cerevisiae dse1pr::URA3 reporter, 5-FOA growth OD615, 2 d; analog-sensitive cbk1-as2 kinase mutant strain; inhibition, % at 50 µM; hit rate 1.8% among 190,000;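 active = inhibition above a set limit, 3 SD over mean compound inhibition, cut at about 8.4% in these data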;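 also: 0% = DMSO-only wells with no growth and 100% = 10 µM 1-NA-PP1 full growth; inhibition rescues growth on 5-FOA so higher OD means more RAM inhibition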
* hit, by the source's call.

`C/C(CCN1CCc2nc(-c3ccccc3)c(-c3ccccc3)cc2C1)=N\O[C@@H](C)c1cn([C@H](CO)Cc2ccccc2)nn1` gave Measles CPE 4.0, Yeast growth inh -37.2, Yeast life ext 0.7 and RAM inhibit 1.6.
CC(C)(C)n1nc(-c2ccc(F)cc2)c2c(N)ncnc21 was read as Measles CPE 1.1, Yeast growth inh 87.6*, Yeast life ext -6.1 and RAM inhibit -0.2.
`CC(C1CC1)N(Cc1ccccc1)C(=S)Nc1ccccc1` (stereo not drawn) gave RAM inhibit -1.3.
`NNC(=O)c1cccc(COc2cccc(Br)c2)c1` gave Measles CPE 1.2, Yeast growth inh -8.3, Yeast life ext -19.8 and RAM inhibit -0.4.
For CCOc1ccc(-n2c(SCC(=O)Nc3ccc4c(c3)OCO4)nc3ccccc3c2=O)cc1 the results were Measles CPE 45.4*, Yeast growth inh -30.0, Yeast life ext 7.9 and RAM inhibit 1.7.
O=C(Nc1cccc([N+](=O)[O-])c1)Nc1cccs1 was read as RAM inhibit -0.5.
Screening Cc1cc(=O)c(C(=O)O)nn1-c1ccccc1 returned RAM inhibit 0.1.
Screening O=S(=O)(Nc1cccc2ncccc12)c1cccs1 returned Measles CPE 3.0, Yeast growth inh 4.5, Yeast life ext 9.8 and RAM inhibit 0.7.
For OC(COCc1cccs1)CN1CCN(c2cccc(Cl)c2)CC1 (stereo not drawn) the results were Measles CPE 53.6*, Yeast growth inh -48.0, Yeast life ext 4.6 and RAM inhibit 0.5.
Screening O=C(CCN1C(=O)/C(=C/c2ccccc2)SC1=S)NNC(=O)c1cccnc1 returned Measles CPE 22.7, Yeast growth inh -33.9, Yeast life ext -0.9 and RAM inhibit 9.6*.
`NC1=NC(=O)/C(=C/c2cn(Cc3ccccc3)c3ccccc23)S1` gave Measles CPE 16.4, Yeast growth inh -16.8, Yeast life ext 0.0 and RAM inhibit 5.1.
Screening O=C(c1cccs1)n1nc(-c2ccco2)nc1SCc1ccccc1 returned Measles CPE 16.3, Yeast growth inh -41.5, Yeast life ext -5.1 and RAM inhibit 10.1*.
For COc1ccccc1NC(=O)c1ccc2nc(-c3ccccc3)c(-c3ccccc3)nc2c1 the results were Measles CPE 14.5, Yeast growth inh -9.1, Yeast life ext -12.4 and RAM inhibit 1.3.
COC(=O)C/C(O)=C(/N=Nc1cccc(C(F)(F)F)c1)C(=O)OC was read as RAM inhibit 3.1.
Screening COc1cccc2c(=O)c3ccoc3n(C)c12 returned RAM inhibit 0.8.
CCC(=O)OCC(=O)c1cc(C)n(-c2ccc(Br)cc2)c1C was read as RAM inhibit 2.8.
`COc1cc(NC(=S)NCCCN2CCOCC2)cc(OC)c1` gave Measles CPE 28.5, Yeast growth inh -3.0, Yeast life ext 1.0 and RAM inhibit 0.0.
`Cc1ccc(C(=O)NNC(=O)CCCN2C(=O)/C(=C/c3ccccc3Cl)SC2=S)cc1` gave Measles CPE 24.8, Yeast growth inh -16.7, Yeast life ext 1.8 and RAM inhibit 10.1*.
`CCC(=O)Nc1cccc(NC(=O)CSc2nnc(-c3ccc(NS(C)(=O)=O)cc3)n2CC)c1` gave Measles CPE 3.9, Yeast growth inh 17.9, Yeast life ext -1.1 and RAM inhibit 1.5.
CCCn1c(C)cc(C(=O)CSc2nc3ccccc3c(=O)n2Cc2ccco2)c1C was read as Measles CPE 6.1, Yeast growth inh -17.1, Yeast life ext -3.4 and RAM inhibit 9.3*.
Screening CCCn1c(C)cs/c1=N\C(=S)Nc1ccccc1 returned Measles CPE 43.5*, Yeast growth inh -29.1, Yeast life ext 0.4 and RAM inhibit 6.6.
For O=C(Nc1nccs1)c1ccc2c(=O)n3c(nc2c1)CCCCC3 the results were Measles CPE 23.7, Yeast growth inh -33.7, Yeast life ext 50.8* and RAM inhibit -1.5.
For CCOc1ccc(S(=O)(=O)NCCC2=CCCCC2)c2ccccc12 the results were Measles CPE 14.1, Yeast growth inh -47.0, Yeast life ext -3.4 and RAM inhibit 11.1*.
`CCn1c(O)c(/C=C/C=C/C=Nc2ccccc2)sc1=S` gave RAM inhibit 2.4.
O=C(Oc1ccc2ccccc2c1Cl)N1CCCCCC1 was read as Measles CPE 30.2*, Yeast growth inh -20.0, Yeast life ext -6.0 and RAM inhibit 0.2.
Screening CCc1c(C)sc(NC(=S)N2CC(C)OC(C)C2)c1C(=O)OC (stereo not drawn) returned RAM inhibit 11*.
Cc1c(C(N)=O)sc2ncn(CC(=O)NCCc3ccccc3)c(=O)c12 was read as RAM inhibit 2.0.
CCc1nnc(NS(=O)(=O)c2ccc(NC(=O)c3cccc(Cl)c3)cc2)s1 was read as RAM inhibit 5.8.
`COc1cccc(CC2(CO)CCN(Cc3cccn3-c3cccnc3)CC2)c1` gave RAM inhibit 2.4.
CN(Cc1cnn(C)c1)S(=O)(=O)c1cccc([N+](=O)[O-])c1 was read as RAM inhibit 1.3.
Screening CCCOc1ccc(-c2nn(-c3ccccc3)cc2/C=C2\SC(=S)N(C3CCS(=O)(=O)C3)C2=O)cc1 (stereo not drawn) returned Measles CPE 1.8, Yeast growth inh -12.8, Yeast life ext -1.4 and RAM inhibit 6.3.
Screening NS(=O)(=O)c1cccc(NC(=O)COC(=O)Cc2ccc(S(=O)(=O)N3CCCCC3)s2)c1 returned RAM inhibit 8.2.
`CCOC(=O)C1Cc2cc3c(cc2C1=O)CC(C(=O)OCC)C3=O` (stereo not drawn) gave Measles CPE 6.2, Yeast growth inh -9.9, Yeast life ext 50.8* and RAM inhibit -0.6.
Screening CCN(CC)c1ccc(/C=C2/C(=O)ON=C2C)cc1 returned Measles CPE 12.8, Yeast growth inh -33.6, Yeast life ext 40.0* and RAM inhibit 0.8.
`Cc1cc(C(=O)OC(C(=O)Nc2ccc(C)c(Cl)c2)c2ccccc2)c(C)o1` (stereo not drawn) gave Measles CPE 8.6, Yeast growth inh 2.4, Yeast life ext 1.1 and RAM inhibit 4.9.
`CC(=O)c1oc2ccccc2c1NC(=O)CCCN1C(=O)c2ccccc2C1=O` gave Measles CPE 5.6, Yeast growth inh -18.6, Yeast life ext -5.9 and RAM inhibit 2.7.
For Cc1ccc(Sc2cnn(-c3ccccc3)c(=O)c2Cl)cc1 the results were Measles CPE 4.5, Yeast growth inh -8.6, Yeast life ext 31.2* and RAM inhibit 1.7.
